These results are taken from ChEMBL document CHEMBL3399930, “Rat hormone sensitive lipase inhibition by cyclipostins and their analogs” (Bioorg Med Chem, 2015).

For orientation: IC50 means the point on the concentration scale where inhibition reaches its midpoint.

For the first test, the target named is T1, Hormone-sensitive lipase (Rattus norvegicus, UniProt P15304).
T1 sequence (P15304 whole entry): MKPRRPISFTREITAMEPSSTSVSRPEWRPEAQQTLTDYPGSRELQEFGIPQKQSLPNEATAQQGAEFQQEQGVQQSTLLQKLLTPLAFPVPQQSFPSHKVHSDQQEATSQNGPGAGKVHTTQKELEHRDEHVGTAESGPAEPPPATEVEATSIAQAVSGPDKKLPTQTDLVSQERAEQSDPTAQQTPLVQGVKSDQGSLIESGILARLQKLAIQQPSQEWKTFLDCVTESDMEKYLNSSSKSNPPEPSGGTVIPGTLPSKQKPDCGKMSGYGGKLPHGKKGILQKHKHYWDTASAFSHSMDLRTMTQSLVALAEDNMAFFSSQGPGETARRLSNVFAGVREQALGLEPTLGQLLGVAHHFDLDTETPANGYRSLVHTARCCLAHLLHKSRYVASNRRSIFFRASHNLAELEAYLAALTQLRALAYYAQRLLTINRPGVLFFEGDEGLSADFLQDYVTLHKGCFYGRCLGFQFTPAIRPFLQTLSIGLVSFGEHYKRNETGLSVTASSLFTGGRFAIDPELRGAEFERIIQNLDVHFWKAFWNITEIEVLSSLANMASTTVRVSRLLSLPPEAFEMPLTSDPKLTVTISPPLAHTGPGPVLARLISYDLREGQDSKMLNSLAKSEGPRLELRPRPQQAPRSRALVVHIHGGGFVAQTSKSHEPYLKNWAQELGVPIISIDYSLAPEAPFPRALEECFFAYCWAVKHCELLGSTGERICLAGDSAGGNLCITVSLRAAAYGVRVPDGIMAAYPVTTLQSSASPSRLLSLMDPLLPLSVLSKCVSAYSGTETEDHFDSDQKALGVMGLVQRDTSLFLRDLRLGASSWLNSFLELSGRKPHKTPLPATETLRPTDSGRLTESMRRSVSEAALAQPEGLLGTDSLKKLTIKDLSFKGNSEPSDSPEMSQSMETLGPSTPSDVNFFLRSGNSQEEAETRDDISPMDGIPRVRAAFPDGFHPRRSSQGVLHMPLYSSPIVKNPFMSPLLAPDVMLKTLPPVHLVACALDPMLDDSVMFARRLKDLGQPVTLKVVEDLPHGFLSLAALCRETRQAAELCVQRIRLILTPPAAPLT
Put plainly: Irreversible inhibition of rat hormone sensitive lipase assessed as relative residual activity by kinetic analysis. An outline of the steps: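 Recombinant His-tagged rat HSL, no preincubation, added directly at 37°C to liposomes containing both [3H]triolein and inhibitor, at several inhibitor concentrations. Samples every 3–5 min over 30 min. Released oleic acid extracted and measured by scintillation. Residual activity versus inhibitor concentration and time fitted to an irreversible inactivation scheme (k-2 ≈ 0) to obtain binding and inactivation constants.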
As to `CCCCCCCCCCCCCCCCO[P@]1(=O)OC[C@@H]2COC(=O)C2=C(C)O1` (relative stereo), the Ki turned out to be 0.04 µM.

A further test addresses T1, Hormone-sensitive lipase. In words: Inhibition of rat hormone sensitive lipase assessed as oleic acid release from [3H]triolein by scintillation counting. An outline of the steps:
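His-tagged rat HSL expressed in baculovirus-infected Sf9 cells, Ni-NTA purified. Enzyme (20–100 nM) preincubated 30 min on ice with inhibitor-containing PC/PI liposomes, no triolein. Substrate: liposomes of 200 μM PC/PI (3:1 w/w) with 500 μM triolein plus 3H-triolein. Buffer: 25 mM Tris, 150 mM NaCl, 0.2 mM EDTA, 1 mM β-mercaptoethanol, pH 7.4, with 0.2% BSA. Run at 37°C. Samples taken every 10 min (6–8 points), oleate extracted and counted. IC50 is the inhibitor level giving 50% activity, in triplicate.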
Turning to `CCCCCCCCCCCCCCCC[C@@H]1CC[P@@](=O)(OC)OC(C)=C1C(=O)OC` (relative stereo), the IC50 amounted to 60 µM. Same read-out and setting: for `CCCCCCCCCCCCCCCCO[P@]1(=O)CC[C@@H]2COC(=O)C2=C(C)O1` (racemic) the value was 6.9 µM. On to `CCCCCCCCCCCCCCCCCC[C@@H]1CC[P@@](=O)(OC)OC(C)=C1C(=O)OC` (relative stereo), for which the half-maximal inhibitory concentration (IC50) was above 100 µM. In the case of `CCCCCCCCCCCCCCCC[C@H]1CC[P@@](=O)(OC)OC(C)=C1C(=O)OC`, the IC50 came out at 10 µM. On the same count and under the same terms, in the case of `CCCCCCCCCCCC[C@H]1CC[P@@](=O)(OC)OC(C)=C1C(=O)OC` (relative stereo) it was 13.5 µM; in that of `CCCCCCCCCCCCCCCO[P@]1(=O)CC[C@@H]2COC(=O)C2=C(C)O1` (racemic), 0.45 µM; in that of `CO[P@]1(=O)OC[C@@H]2COC(=O)C2=C(C)O1` (relative stereo), above 100 µM. Same read-out and setting: for `CO[P@@]1(=O)CC[C@H]2COC(=O)C2=C(C)O1` (relative stereo) the value was 100 µM; for `CO[P@]1(=O)OC[C@H]2COC(=O)C2=C(C)O1` (relative stereo) [CYCLOPHOSTIN], above 100 µM. Same read-out and setting: for `CCCCCCCCCCCCCCCO[P@]1(=O)OC[C@H]2COC(=O)C2=C(C)O1` (racemic) the value was 0.075 µM; for `CCCCCCCCCCCCCCCCO[P@]1(=O)OC[C@H]2COC(=O)C2=C(C)O1` (relative stereo), 0.42 µM.

For `CCCCCCCCCCCCCCCCOP1(=O)OCCC(C(=O)OC)=C(C)O1` (stereo not given), the IC50 worked out at 0.06 µM.

On to `CCCCCCCCCCCCCCCCO[P@]1(=O)OC[C@@H]2COC(=O)C2=C(C)O1` (relative stereo), for which the IC50 was found to be 0.025 µM.

As to `CCCCCCCCCCCCCCCO[P@]1(=O)OC[C@@H]2COC(=O)C2=C(C)O1` (racemic), the half-maximal inhibitory concentration (IC50) was determined as 0.9 µM. The same measure, in the same setting: for `CCCCCCCCCCCCCCCO[P@]1(=O)CC[C@H]2COC(=O)C2=C(C)O1` (racemic) the value was 0.47 µM; for `CCCCCCCCCCCCCCCCO[P@]1(=O)CC[C@H]2COC(=O)C2=C(C)O1` (racemic), 0.36 µM; for `CCCCCCCCCCCCCCCCCC[C@H]1CC[P@@](=O)(OC)OC(C)=C1C(=O)OC` (relative stereo), 27 µM. Still for that read-out and setting: for `CCCCCCCCCCCC[C@@H]1CC[P@@](=O)(OC)OC(C)=C1C(=O)OC` (relative stereo) the value was 35 µM.

With `CCCCCCCCCCCCCCCCOP1(=O)OC(C)=C(C(=O)OC)CCC1(F)F` (stereo not given), the IC50 is above 100 µM.
